# Measurements reported in ChEMBL document CHEMBL1144894, “Synthesis of 1-boraadamantaneamine derivatives with selective astrocyte vs C6 glioma antiproliferative activity. A novel class of anti-hepatitis C agents with potential to bind CD81” (2003).
# Key:
# [1] = Nonspecific cytotoxicity at the specified concentration; assay type: functional
# [2] = Antiproliferative effect was determined on CD81 enriched cell lines for binding and activation of the CD81 receptor; assay type: functional, Rattus norvegicus
# In short: (§1)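 Primary rat pup astrocytes (CD81-enriched, 4-8 days postpartum) and C6 glioma (CD81-deficient) were run in parallel, seeded at 3 × 10³ and 10³ cells/well. Compounds at 0.1-10 µM were given in 2% FCS-BME (0.05% DMSO final) for 4 days at 37 °C, 5% CO₂. Cells were formaldehyde-fixed and cresyl violet-stained (pH 3.7), with A560 read-out. % survival is relative to untreated wells, from 3 experiments × 4 wells.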
# [3] = Tested for greatest astrocyte-selective antiproliferative character at concentration of 5 uM; assay type: functional
# In short: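 Rat pup primary astrocytes (CD81-enriched, 4-8 days postpartum) and C6 glioma cells run in parallel, seeded at 3 × 10³ and 10³ per well. Incubated with compound for 4 days at 37 °C, 5% CO₂, final DMSO 0.05%. Fixed in formaldehyde, stained with cresyl violet, dye eluted in acetic acid, A560 read. % survival = treated/untreated ×100. Three experiments, four wells each.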
# Rattus norvegicus = organism: Rattus norvegicus; test: Concentration showing a non-astrocyte selective antiproliferative effect was determined; assay type: functional; in short: as §1
SMILES,Cytotoxicity [1],Antiproliferative effect [2],Cell survival [3],Concentration (Rattus norvegicus)
CC(C)C[C@H](NC(=O)C12CC3CC(CC(C3)C1)C2)C(=O)O,>10 µM,10 µM,,
OCC[NH2+][B-]12CC3CC(CC(C3)C1)C2,>10 µM,10 µM,,
O=C(O)[C@H](Cc1ccccc1)NC(=O)C12CC3CC(CC(C3)C1)C2,>10 µM,10 µM,82%,
COC(=O)[C@H](Cc1ccccc1)[NH2+][B-]12CC3CC(CC(C3)C1)C2,>10 µM,10 µM,,
C1C2CC3CC1CC(NC14CC5CC(CC(C5)C1)C4)(C2)C3,,,,10 µM
COC(=O)[C@H](CC(C)C)NC(=O)C12CC3CC(CC(C3)C1)C2,,,,10 µM
COC(=O)[C@H](CS)[NH2+][B-]12CC3CC(CC(C3)C1)C2,,,,10 µM
O=C(NC12CC3CC(CC(C3)C1)C2)C12CC3CC(CC(C3)C1)C2,,,,10 µM
COC(=O)[C@H](CC(C)C)[NH2+][B-]12CC3CC(CC(C3)C1)C2,>10 µM,10 µM,,
C1C2CC3CC1C[B-]([NH2+]C14CC5CC(CC(C5)C1)C4)(C2)C3,,,,10 µM
COC(=O)[C@H](Cc1ccccc1)NC(=O)C12CC3CC(CC(C3)C1)C2,>10 µM,10 µM,,
